In general, IC50 refers to the concentration needed to halve the response being measured. By T/C is commonly meant the result in the treated group divided by that in the control group, in per cent.

Data set [1] can be described thus: Solubility in water. The settings on record: read-out: S. It is filed as physicochemical.
Data set [2] concerns B16. Put plainly: Concentration required to inhibit the proliferation of B16 melanoma cells was determined. The format is functional, cell-based. The settings on record: Mus musculus.
Data set [3] relates to B16. The data set is described as follows: Percentage change in cell number of B16 melanoma cells treated with 10e-5 M dose. The format is functional, Mus musculus. The method, boiled down:
(§1)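 B16 melanoma cells exposed to 10⁻⁵ or 10⁻⁶ M compound for 8 h, then rinsed three times with fresh medium. Cells then grown in drug-free medium for 48 h and counted. Result given as percent change relative to the cell number at time zero. Controls are the average of three experiments.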

Data set [4] concerns B16. The data set is described as follows: Percentage change in cell number of B16 melanoma cells treated with 10e-6 M dose. The format is functional, Mus musculus. The method in brief:
as §1

Data set [5] relates to B16. Put plainly: Relative effect on B16 melanoma cell proliferation was determined [IC50 (taxol)/IC50 (derivative)]. It is filed as functional, Mus musculus.
The next data set is filed under the species Bos taurus. Put plainly: Relative effect on microtubular assembly (Tubulin polymerized by derivative/tubulin polymerized by taxol). It is filed as functional. The method in brief: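 Bovine brain tubulin, purified from microtubule-associated proteins by phosphocellulose chromatography, used at 10 μM. Turbidity followed at 350 nm. Polymer pelleted at 200000g, 37 °C, 4 min, depolymerized on ice, and protein measured by Bradford.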

Data set [6] has as its system Mus musculus. The data set is described as follows: Initial average tumor weight was measured in mice induced with human mammary carcinoma at a dose of 42 mg/Kg. The format is functional. The method, boiled down:
(§2)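 MX-1 human mammary carcinoma xenograft implanted under the renal capsule of mice. The study was run at the National Cancer Institute following the procedures of NIH Publication No. 84-2635. Average tumor weight was recorded at the start and end of treatment, and survivors were counted after 11 days. Dosed groups were compared with an untreated control group.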

Data set [7] deals with Mus musculus. The data set is described as follows: Initial average tumor weight was measured in mice induced with human mammary carcinoma at a dose of 5.25 mg/Kg. The format is functional. The method, boiled down:
as §2

Data set [8] deals with Mus musculus. The data set is described as follows: Initial average tumor weight was measured in mice induced with human mammary carcinoma at a dose of 10.5 mg/Kg. The format is functional. The method in brief: as §2
Data set [9] deals with Mus musculus. Put plainly: Number of survivors after 11 days at a dose of 10.5 mg/Kg tested in 6 mice. It is filed as functional. The method in brief:
as §2

Data set [10] relates to Mus musculus. Put plainly: Tumor growth or regression measured as Percent treated by control at a dose of 42 mg/Kg to mice with MX-1 xenograft. It is filed as functional. The method in brief:
(§3)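 Subrenal capsule MX-1 mammary xenograft in mice, run at the National Cancer Institute per NIH Publication No. 84-2635. %T/C = (Δ tumor weight treated / Δ tumor weight control) × 100 where tumors grew. Where tumors regressed, %T/C = (Δ tumor weight treated / initial control tumor weight) × 100.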

The test system of data set [11] is Mus musculus. Put plainly: Tumor growth or regression measured as Percent treated by control at a dose of 5.25 mg/Kg to mice with MX-1 xenograft. It is filed as functional. The method, boiled down: as §3
Data set [12] relates to Mus musculus. The data set is described as follows: Tumor growth or regression measured as Percent treated by control at a dose of 10.5 mg/Kg to mice with MX-1 xenograft. It is filed as functional. The method in brief:
as §3

Data set [13] concerns Mus musculus. The data set is described as follows: Number of survivors after 11 days at a dose of 42 mg/Kg tested in 5 mice. It is filed as functional. The method in brief:
as §2

In data set [14] the test system is Mus musculus. The data set is described as follows: Number of survivors after 11 days at a dose of 5.25 mg/Kg tested in 6 mice. It is filed as functional. The method, boiled down: as §2
Data set [15] has as its system Mus musculus. Put plainly: Final average tumor weight was measured in mice induced with human mammary carcinoma at a dose of 10.5 mg/Kg. The format is functional. The method, boiled down: as §2
Data set [16] relates to Mus musculus. Put plainly: Final average tumor weight was measured in mice induced with human mammary carcinoma at a dose of 42 mg/Kg. It is filed as functional. The method, boiled down: as §2
Data set [17] relates to Mus musculus. Put plainly: Final average tumor weight was measured in mice induced with human mammary carcinoma at a dose of 5.25 mg/Kg. The format is functional. The method in brief: as §2
The subject of data set [18] is Mus musculus. Put plainly: Antitumor activity of taxoland the derivative against mammary carcinoma xenograft in mice. The format is functional. The method, boiled down:
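MX-1 human mammary carcinoma xenograft implanted under the renal capsule in mice. Study run at the National Cancer Institute following NIH Publication No. 84-2635. Tumor weights recorded at the start and at the end. Survivors counted after 11 days. %T/C = (Δ tumor weight treated/Δ tumor weight control) × 100 where the tumor grows, and (Δ tumor weight treated/initial control tumor weight) × 100 where it regresses.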

As to `CC(=O)O[C@H]1C(=O)[C@]2(C)[C@@H](OC(=O)CN(C)C)C[C@H]3OC[C@@]3(OC(C)=O)[C@H]2[C@H](OC(=O)c2ccccc2)[C@]2(O)C[C@H](OC(=O)[C@H](OC(=O)CN(C)C)[C@@H](NC(=O)c3ccccc3)c3ccccc3)C(C)=C1C2(C)C.CS(=O)(=O)O.CS(=O)(=O)O`, in data set [1], the solubility was more than 8.11 mM. The molecule further had a 50% inhibitory concentration (IC50) in the data set with B16 [2] of 42 nM. Further, the “Change in cell number” value in the data set with B16 [3] is recorded as -72%; with B16 [4], 137%. Moreover, the results for the Relative effect in the data set with B16 [5] and in the data set listed under Bos taurus were 0.45 and 0.42, respectively. Moreover, the “Initial average tumor weight” value in the data set on Mus musculus [6] was 0.66 mg; in the data set with Mus musculus [7], 0.71 mg; with Mus musculus [8], 0.59 mg. Moreover, the values for the No. of survivors in the data set on Mus musculus [9], with Mus musculus [13] and with Mus musculus [14] were 5, 4 and 6, respectively. Besides, the T/C turned out to be 144% in the data set on Mus musculus [10], 70% in the data set on Mus musculus [11] and 193% with Mus musculus [12]. The “Final average tumor weight” value in the data set with Mus musculus [15] stood at 5.55 mg; in the data set with Mus musculus [16], 4.35 mg; in the data set with Mus musculus [17], 2.51 mg. In addition, the Relative antitumor activity with Mus musculus [18] is given as 4.

Values taken from ChEMBL document CHEMBL1126013, “Synthesis and evaluation of some water-soluble prodrugs and derivatives of taxol with antitumor activity” (J Med Chem, 1992).
